Converted amounts (≈) assume the structure as drawn. Each block holds one molecule with its values, some of them ahead of it.
What was measured:
[1] = Tmax in BALB-C mouse at 10 mg/kg, po by LC-MS/MS analysis; type: ADME, organism-based; details: in vivo
Summary of the method: (§1)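 BALB-C mice dosed IV in 10% NMP/50% PEG300/40% saline or PO in 10% NMP/90% PEG300. Plasma sampled at 6 (IV) or 8 (PO) time points and quantified by LC/MS/MS. Parameters come from a bicompartmental model fit; values are means of 3 independent samples. Plasma levels were compared with AKT-P EC50 from U2OS cells converted to ng/ml.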

Mus musculus = assay: Time at which plasma concentration stays above cellular EC50 for inhibition of AKT phosphorylation in BALB-C mouse at 10 mg/kg, po measured up to 24 hrs by LC-MS/MS analysis; type: organism-based; details: in vivo; summary of the method: as §1
[2] = Oral bioavailability in BALB-C mouse at 10 mg/kg by LC-MS/MS analysis; type: ADME, organism-based; details: in vivo; summary of the method: as §1
[3] = Cmax in BALB-C mouse at 10 mg/kg, po by LC-MS/MS analysis; type: ADME, organism-based; design: dose 10 mg/kg, route oral; details: in vivo
Summary of the method: (§2)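 BALB-C mice dosed IV (10% NMP/50% PEG300/40% saline) or PO (10% NMP/90% PEG300). Plasma sampled at 6 (IV) or 8 (PO) time points; compound measured by LC/MS/MS. Parameters from bicompartmental model fit; each value is the mean of 3 independent samples.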

[4] = AUC (infinity) in BALB-C mouse at 3 mg/kg, iv by LC-MS/MS analysis; type: ADME, organism-based; design: dose 3 mg/kg, time infinity, route intravenous; details: in vivo; summary of the method: as §2
[5] = Half-life in BALB-C mouse at 9 mg/kg, po by LC-MS/MS analysis; type: ADME, organism-based; details: in vivo; summary of the method: as §2
[6] = Oral bioavailability in BALB-C mouse at 9 mg/kg by LC-MS/MS analysis; type: ADME, organism-based; details: in vivo; summary of the method: as §1
[7] = Half-life in BALB-C mouse at 3 mg/kg, iv by LC-MS/MS analysis; type: ADME, organism-based; details: in vivo; summary of the method: as §2
[8] = Tmax in BALB-C mouse at 9 mg/kg, po by LC-MS/MS analysis; type: ADME, organism-based; details: in vivo; summary of the method: as §1
U2OS = assay: Inhibition of AKT phosphorylation in human U2OS cells
[9] = AUC (infinity) in BALB-C mouse at 9 mg/kg, po by LC-MS/MS analysis; type: ADME, organism-based; design: dose 9 mg/kg, time infinity, route oral; details: in vivo; summary of the method: as §2
[10] = AUC (infinity) in BALB-C mouse at 5 mg/kg, po by LC-MS/MS analysis; type: ADME, organism-based; design: dose 5 mg/kg, route oral, time infinity; details: in vivo; summary of the method: as §2
[11] = Tmax in BALB-C mouse at 5 mg/kg, po by LC-MS/MS analysis; type: ADME, organism-based; details: in vivo; summary of the method: as §1

- Tmax [1]: 1 h
- Time (Mus musculus): > 12 h
- bioavailability [2]: 88%
- Cmax [3]: 674 ng/mL
Compound: CS(=O)(=O)N1CCN(Cc2nc3c(N4CCOCC4)nc(-c4cnc(N)nc4)cn3n2)CC1

- AUC(0-inf) [4]: 5820 ng·h/mL
- half-life [5]: 2.84 h
- bioavailability [6]: 29.5%
- half-life [7]: 0.51 h
- Tmax [8]: 1 h
- EC50 (U2OS): 0.01444 µg/mL (≈ 0.0305 µM)
- AUC(0-inf) [9]: 5150 ng·h/mL
Compound: CS(=O)(=O)N1CCN(Cc2cc3c(N4CCOCC4)nc(-c4cnc(N)nc4)cn3n2)CC1

- AUC(0-inf) [10]: 5650 ng·h/mL
- Tmax [11]: 1 h
Compound: CS(=O)(=O)N1CCN(Cc2nc3c(N4CCOCC4)nc(-c4cnc(N)nc4)c(Cl)n3n2)CC1

Reference: ChEMBL document CHEMBL4177600, “Identification of novel PI3K inhibitors through a scaffold hopping strategy” (Bioorg Med Chem Lett, 2017)
